Measured values: ChEMBL document CHEMBL1149771, “Antimicrobial studies of 2,4-dichloro-5-fluorophenyl containing oxadiazoles” (2008)
≈ marks a conversion by molar mass, not a printed value.

Legend:
Type in all cases: functional
Aspergillus fumigatus [1] = experiment: Antifungal activity against Aspergillus fumigatus at 35 degC after 48 hrs
How it was run: (§1)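 Fungicidal endpoint (MFC). 0.1 ml from each broth-dilution tube was spread on agar plates and c.f.u. counted after 48 h at 35 °C. MFC was the lowest concentration killing 99.9% of the inoculum.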

Escherichia coli [2] = experiment: Antibacterial activity against Escherichia coli ATCC 25922 at 37 degC after 24 hrs by broth dilution method; settings: ATCC 25922, 24 h
How it was run: (§2)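 Broth dilution MIC. Nutrient broth held two-fold serial dilutions of compound and was inoculated with about 5 × 10⁵ c.f.u. of actively dividing bacteria. Cultures ran 24 h at 37 °C, with growth checked visually and spectrophotometrically. MIC was the lowest concentration arresting growth. Ciprofloxacin was the standard.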

Candida albicans [3] = experiment: Antifungal activity against Candida albicans at 35 degC after 48 hrs by broth dilution method
How it was run: (§3)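 Fungal MIC by broth dilution. Two-fold serial dilutions of compound in nutrient broth were inoculated with about 1.6 × 10⁴–6 × 10⁴ c.f.u./ml. Incubation was 48 h at 35 °C. MIC was the lowest concentration arresting fungal growth.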

Klebsiella pneumoniae [4] = experiment: Antibacterial activity against Klebsiella pneumoniae ATCC 25922 at 37 degC after 24 hrs by broth dilution method; settings: recultured, in the assay text read “Klebsiella pneumoniae (recultured)” for “Klebsiella pneumoniae ATCC 25922”; how it was run: as §2
Talaromyces marneffei [5] = experiment: Antifungal activity against Penicillium marneffei at 35 degC after 48 hrs; how it was run: as §1
Staphylococcus aureus [6] = experiment: Antibacterial activity against Staphylococcus aureus ATCC 25923 at 35 degC after 18 to 24 hrs
How it was run: (§4)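 Bactericidal endpoint (MBC) taken from the broth-dilution MIC tubes. 0.1 ml from each tube was spread on agar plates and c.f.u. counted after 18–24 h. MBC was the lowest concentration completely killing the bacteria.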

Staphylococcus aureus [7] = experiment: Antibacterial activity against Staphylococcus aureus ATCC 25923 at 37 degC after 24 hrs by disc diffusion method
How it was run: (§5)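 Disc diffusion on nutrient agar. Plates were spread with 1–2 × […] c.f.u./ml inoculum (0.5 McFarland). Sterile 6.25 mm filter-paper discs were soaked in a known concentration of compound and placed on the agar. Plates were inverted and incubated 24 h at 37 °C. Inhibition zones (mm) were read against solvent and growth controls, with ciprofloxacin as reference.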

Candida albicans [8] = experiment: Antifungal activity against Candida albicans at 35 degC after 48 hrs; how it was run: as §1
Klebsiella pneumoniae [9] = experiment: Antibacterial activity against Klebsiella pneumoniae ATCC 25922 at 37 degC after 24 hrs by disc diffusion method; how it was run: as §5
[10] = system: Trichophyton mentagrophytes; experiment: Antifungal activity against Trichophyton mentagrophytes at 37 degC after 3 to 4 days by agar dilution method; settings: in the assay text read “agar diffusion method” for “agar dilution method”
How it was run: (§6)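 Agar well diffusion for fungi, compounds in DMSO. Sabouraud agar was adjusted to pH 5.7 and lawned with a saline spore suspension (a loopful in 3 ml). Plates were dried 1 h at 37 °C, then wells were punched. Incubation was 3–4 days at 37 °C, with controls in triplicate. Inhibition zones were measured against controls, with griseofulvin as standard.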

Klebsiella pneumoniae [11] = experiment: Antibacterial activity against Klebsiella pneumoniae ATCC 25922 at 35 degC after 18 to 24 hrs; settings: recultured, in the assay text read “Klebsiella pneumoniae (recultured)” for “Klebsiella pneumoniae ATCC 25922”; how it was run: as §4
Staphylococcus aureus [12] = experiment: Antibacterial activity against Staphylococcus aureus ATCC 25923 at 37 degC after 24 hrs by broth dilution method; settings: ATCC 25923, 24 h; how it was run: as §2
Talaromyces marneffei [13] = experiment: Antifungal activity against Penicillium marneffei at 35 degC after 48 hrs by broth dilution method; how it was run: as §3
Aspergillus fumigatus [14] = experiment: Antifungal activity against Aspergillus fumigatus at 37 degC after 3 to 4 days by agar […] method; how it was run: as §6
[15] = system: Trichophyton mentagrophytes; experiment: Antifungal activity against Trichophyton mentagrophytes at 35 degC after 48 hrs; how it was run: as §1
Talaromyces marneffei [16] = experiment: Antifungal activity against Penicillium marneffei at 37 degC after 3 to 4 days by agar […] method; how it was run: as §6
Pseudomonas aeruginosa [17] = experiment: Antibacterial activity against Pseudomonas aeruginosa ATCC 27853 at 37 degC after 24 hrs by broth dilution method; settings: ATCC 27853, 24 h; how it was run: as §2
Candida albicans [18] = experiment: Antifungal activity against Candida albicans at 37 degC after 3 to 4 days by agar dilution method; settings: for Activity: in the assay text read “agar diffusion method” for “agar dilution method”; how it was run: as §6
Aspergillus fumigatus [19] = experiment: Antifungal activity against Aspergillus fumigatus at 35 degC after 48 hrs by broth dilution method; how it was run: as §3
Escherichia coli [20] = experiment: Antibacterial activity against Escherichia coli ATCC 25922 at 37 degC after 24 hrs by disc diffusion method; how it was run: as §5
[21] = system: Trichophyton mentagrophytes; experiment: Antifungal activity against Trichophyton mentagrophytes at 35 degC after 48 hrs by broth dilution method; how it was run: as §3
Pseudomonas aeruginosa [22] = experiment: Antibacterial activity against Pseudomonas aeruginosa ATCC 27853 at 35 degC after 18 to 24 hrs; how it was run: as §4
Escherichia coli [23] = experiment: Antibacterial activity against Escherichia coli ATCC 25922 at 35 degC after 18 to 24 hrs; how it was run: as §4
Pseudomonas aeruginosa [24] = experiment: Antibacterial activity against Pseudomonas aeruginosa ATCC 27853 at 37 degC after 24 hrs by disc diffusion method; how it was run: as §5

Row | Compound | MFC (Aspergillus fumigatus [1]) | MIC (Escherichia coli [2]) | MIC (Candida albicans [3]) | MIC (Klebsiella pneumoniae [4]) | MFC (Talaromyces marneffei [5]) | MBC (Staphylococcus aureus [6]) | inhibition zone (IZ) (Staphylococcus aureus [7]) | MFC (Candida albicans [8]) | MBC (Klebsiella pneumoniae [11]) | MIC (Staphylococcus aureus [12]) | MIC (Talaromyces marneffei [13]) | inhibition zone (IZ) (Aspergillus fumigatus [14]) | MFC [15] | inhibition zone (IZ) (Talaromyces marneffei [16]) | MIC (Pseudomonas aeruginosa [17]) | MIC (Aspergillus fumigatus [19]) | inhibition zone (IZ) (Escherichia coli [20]) | MIC [21] | MBC (Pseudomonas aeruginosa [22]) | MBC (Escherichia coli [23]) | other results
1 | Cc1ccc(OCc2nnc(-c3cc(F)c(Cl)cc3Cl)o2)cc1 | 12.5 µg/mL (≈ 35.4 µM) | 6.25 µg/mL (≈ 17.7 µM) | 6.25 µg/mL (≈ 17.7 µM) | 12.5 µg/mL (≈ 35.4 µM) | 12.5 µg/mL (≈ 35.4 µM) | 12.5 µg/mL (≈ 35.4 µM) | 22 mm | 6.25 µg/mL (≈ 17.7 µM) | 25 µg/mL (≈ 70.8 µM) | 6.25 µg/mL (≈ 17.7 µM) | 6.25 µg/mL (≈ 17.7 µM) | 26 mm | 6.25 µg/mL (≈ 17.7 µM) | 18 mm | 6.25 µg/mL (≈ 17.7 µM) | 6.25 µg/mL (≈ 17.7 µM) | 25 mm | 6.25 µg/mL (≈ 17.7 µM) | 12.5 µg/mL (≈ 35.4 µM) | 6.25 µg/mL (≈ 17.7 µM) | inhibition zone (IZ) (Klebsiella pneumoniae [9]): 18 mm; inhibition zone (IZ) [10]: 24 mm; inhibition zone (IZ) (Candida albicans [18]): 27 mm; inhibition zone (IZ) (Pseudomonas aeruginosa [24]): 32 mm
2 | Cc1cc(Cl)ccc1OCc1nnc(-c2cc(-c3cc(F)c(Cl)cc3Cl)nc3ccccc23)o1 | 50 µg/mL (≈ 97.1 µM) | > 100 µg/mL | > 100 µg/mL | > 100 µg/mL | > 100 µg/mL | 25 µg/mL (≈ 48.6 µM) | 17 mm | > 100 µg/mL | > 100 µg/mL | 6.25 µg/mL (≈ 12.1 µM) | > 100 µg/mL | 12 mm | 12.5 µg/mL (≈ 24.3 µM) | – | 12.5 µg/mL (≈ 24.3 µM) | 12.5 µg/mL (≈ 24.3 µM) | – | 6.25 µg/mL (≈ 12.1 µM) | 50 µg/mL (≈ 97.1 µM) | > 100 µg/mL | Activity (Klebsiella pneumoniae [9]): >100 µg/mL; inhibition zone (IZ) [10]: 19 mm; Activity (Talaromyces marneffei [16]): >100 µg/mL; Activity (Candida albicans [18]): >100 µg/mL; Activity (Escherichia coli [20]): >100 µg/mL; inhibition zone (IZ) (Pseudomonas aeruginosa [24]): 12 mm
3 | Cc1cc(OCc2nnc(-c3cc(-c4cc(F)c(Cl)cc4Cl)nc4ccccc34)o2)ccc1Cl | 25 µg/mL (≈ 48.6 µM) | 12.5 µg/mL (≈ 24.3 µM) | > 100 µg/mL | > 100 µg/mL | 50 µg/mL (≈ 97.1 µM) | > 100 µg/mL | – | > 100 µg/mL | > 100 µg/mL | > 100 µg/mL | 12.5 µg/mL (≈ 24.3 µM) | 15 mm | > 100 µg/mL | 12 mm | 6.25 µg/mL (≈ 12.1 µM) | 12.5 µg/mL (≈ 24.3 µM) | 17 mm | > 100 µg/mL | 25 µg/mL (≈ 48.6 µM) | 25 µg/mL (≈ 48.6 µM) | Activity (Staphylococcus aureus [7]): >100 µg/mL; Activity (Klebsiella pneumoniae [9]): >100 µg/mL; Activity [10]: >100 µg/mL; Activity (Candida albicans [18]): >100 µg/mL; inhibition zone (IZ) (Pseudomonas aeruginosa [24]): 26 mm
4 | Fc1cc(-c2cc(-c3nnc(COc4ccc(Cl)cc4)o3)c3ccccc3n2)c(Cl)cc1Cl | 25 µg/mL (≈ 49.9 µM) | 6.25 µg/mL (≈ 12.5 µM) | 12.5 µg/mL (≈ 25 µM) | 12.5 µg/mL (≈ 25 µM) | 12.5 µg/mL (≈ 25 µM) | 12.5 µg/mL (≈ 25 µM) | 19 mm | 50 µg/mL (≈ 99.9 µM) | 25 µg/mL (≈ 49.9 µM) | 6.25 µg/mL (≈ 12.5 µM) | 6.25 µg/mL (≈ 12.5 µM) | 16 mm | 12.5 µg/mL (≈ 25 µM) | 20 mm | 6.25 µg/mL (≈ 12.5 µM) | 6.25 µg/mL (≈ 12.5 µM) | 25 mm | 6.25 µg/mL (≈ 12.5 µM) | 25 µg/mL (≈ 49.9 µM) | 6.25 µg/mL (≈ 12.5 µM) | inhibition zone (IZ) (Klebsiella pneumoniae [9]): 18 mm; inhibition zone (IZ) [10]: 15 mm; inhibition zone (IZ) (Candida albicans [18]): 12 mm; inhibition zone (IZ) (Pseudomonas aeruginosa [24]): 32 mm
5 | Cc1cc(OCc2nnc(-c3cc(F)c(Cl)cc3Cl)o2)ccc1Cl | 50 µg/mL (≈ 129 µM) | 12.5 µg/mL (≈ 32.2 µM) | > 100 µg/mL | > 100 µg/mL | 50 µg/mL (≈ 129 µM) | 50 µg/mL (≈ 129 µM) | 10 mm | > 100 µg/mL | > 100 µg/mL | 25 µg/mL (≈ 64.5 µM) | 25 µg/mL (≈ 64.5 µM) | 8 mm | > 100 µg/mL | 10 mm | > 100 µg/mL | 25 µg/mL (≈ 64.5 µM) | 15 mm | > 100 µg/mL | > 100 µg/mL | 100 µg/mL (≈ 258 µM) | inhibition zone (IZ) (Klebsiella pneumoniae [9]): 12 mm; Activity [10]: >100 µg/mL; Activity (Candida albicans [18]): >100 µg/mL; Activity (Pseudomonas aeruginosa [24]): >100 µg/mL
